Screening results: PubChem BioAssay, The Scripps Research Institute Molecular Screening Center
The list is not random: actives were taken first. Their share in the collection is about 1.9%.
UHRF1 binding – UHRF1 methylated DNA binding inhibitors, primary screen, counter-screen for MBD2 inhibitor project, biochemical, TR-FRET, human UHRF1, single concentration; UHRF1 binding to methylated oligo; inhibition, % at 4.4 µM; 0.75% of 370,000 active; in the data active = inhibition above about 21%;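 also: UHRF1 SRA domain binding a hemimethylated CpG hairpin DNA probe; 0% = median of test compound wells and 100% = reference inhibitor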
Target sequence (Q96T88 whole entry, looked up, the tested form may be a part): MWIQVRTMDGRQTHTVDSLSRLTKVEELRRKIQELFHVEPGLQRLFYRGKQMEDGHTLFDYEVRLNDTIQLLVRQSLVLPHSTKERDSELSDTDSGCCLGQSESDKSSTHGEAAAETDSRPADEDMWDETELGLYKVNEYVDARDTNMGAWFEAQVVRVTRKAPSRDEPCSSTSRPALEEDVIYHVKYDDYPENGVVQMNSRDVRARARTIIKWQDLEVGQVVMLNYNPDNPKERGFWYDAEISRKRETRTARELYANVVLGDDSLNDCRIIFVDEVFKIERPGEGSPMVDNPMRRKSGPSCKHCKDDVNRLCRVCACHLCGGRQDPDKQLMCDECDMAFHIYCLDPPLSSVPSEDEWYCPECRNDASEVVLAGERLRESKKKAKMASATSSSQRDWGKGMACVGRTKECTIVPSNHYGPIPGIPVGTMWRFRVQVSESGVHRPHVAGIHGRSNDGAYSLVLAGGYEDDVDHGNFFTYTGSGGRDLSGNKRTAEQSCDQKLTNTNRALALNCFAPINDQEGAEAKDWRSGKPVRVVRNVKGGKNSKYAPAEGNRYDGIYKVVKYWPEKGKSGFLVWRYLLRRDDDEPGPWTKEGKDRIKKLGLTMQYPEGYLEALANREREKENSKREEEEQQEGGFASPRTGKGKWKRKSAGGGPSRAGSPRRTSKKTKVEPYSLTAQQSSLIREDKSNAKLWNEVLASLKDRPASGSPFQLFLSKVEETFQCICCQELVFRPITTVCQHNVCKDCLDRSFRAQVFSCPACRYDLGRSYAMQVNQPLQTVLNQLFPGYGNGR
LEDGF integ inh – blockers of LEDGF/p75-dependent integrase strand transfer – biochemical, TR-FRET, high throughput, primary screen | HIV-1 integrase (with human LEDGF/p75) | TR-FRET IN-LEDGF/p75 DNA integration, Eu/Cy5 | inhibition, % at 3.7 µM | 0.64% of 370,000 active | AID 743269, 2014;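 active = inhibition above the screen-wide mean plus 3 SD, cut at about 13% in these data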;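 also: signal is the Cy5 over europium emission ratio at 671 and 618 nm; 0% = plate median of compound wells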
Rin1-Abl PPI inh – inhibitors of Rin1-Abl protein binding, primary screen, biochemical, TR-FRET. inhibition, % at 7.35 µM. Tyrosine-protein kinase ABL1 (Homo sapiens) + Ras and Rab interactor 1 (Homo sapiens), …. 0.4% of 360,000 active; in the data active = inhibition above about 5%, passing the limit was not always enough
TDP2 inh – human TDP2 enzyme inhibitors, primary screen, biochemical, epi absorbance, recombinant enzyme | Tyrosyl-DNA phosphodiesterase 2 (Homo sapiens), O95551 | T5PNP hydrolysis, p-nitrophenol absorbance 415 nm | inhibition, % at 12.8 µM | 0.34% of 370,000 active | AID 720702, 2013;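 active = inhibition above the mean of all tested compounds plus 3 SD, set per campaign, cut at about 25% in these data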;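 also: 0% = DMSO with enzyme and 100% = buffer with substrate but no TDP2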
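Material: recombinant human TDP2; quantity: TDP2 enzyme at 120 nM final; medium: Tris-HCl pH 7.5 with MgCl2; compound: single concentration, 12.8 µM nominal, with 1% DMSO; incubation: 2 h enzyme incubation at 37 °C; signal: epi absorbance; measure: percent inhibition; benchmarks: high control without enzyme, low control DMSO plus TDP2; repeats: singlicate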
MBD2 DNA inh – inhibitors of MBD2 binding to methylated DNA, primary screen, biochemical, TR-FRET, DNA-binding domain, human | Methyl-CpG-binding domain protein 2 (Homo sapiens), Q9UBB5 | MBD2 binding to methylated oligonucleotide | inhibition, % at 4.4 µM | 0.31% of 370,000 active | AID 686964, 2013; in the data active = inhibition above about 13%
* marks the source's active call; other numbers are inactive results; . = not tested or not shown; ! = not confirmed by another sample.

SMILES	UHRF1 binding	LEDGF integ inh	Rin1-Abl PPI inh	TDP2 inh	MBD2 DNA inh
CN(CC(=O)Nc1cccc(F)c1)C(=O)CCc1nc2cc(S(=O)(=O)N3CCOCC3)ccc2n1C	-1	2	1	0	0
COC(=O)[C@]1(C#N)CC(=O)N(C(C)C)[C@@H]1c1ccccc1	-2	4	.	2	7
C(=N\Nc1nncc2ccccc12)/c1cccnc1	-8	0	.	4	0
CCOC(=O)N1CCC(NC(=O)c2cc(C(=O)NCc3ccc(F)cc3)ccc2CO)CC1	23*	9	0	3	11
CC(=O)Nc1nonc1NC(C)=O	-1	0	-2	7	2
COc1ccccc1-c1ccc(SCc2cccc(F)c2)nn1	58*	-5	-5	-5	-6
CC(=O)CC[C@@H]1CC[C@]2(CCCN(S(=O)(=O)c3ccccc3)C2)O1	-3	1	.	12	-5
Cc1ccc(C(=O)N/C(=C\c2ccccc2)C(=O)NCc2ccncc2)cc1	3	2	1	-6	2
OCCCCNCc1cc(Br)ccc1OCc1ccccc1	29*	0	1	1	10
CCc1ccc(Nc2ncc3c(n2)CC(C)(C)CC3=O)cc1	42*	3	-4	11	-5
O=C(c1ccncc1)N1CCN(C(=O)c2cccs2)CC1	-1	0	0	-4	5
COc1ccc(C(CNC(=O)c2ccc(S(=O)(=O)Nc3ccc(F)cc3)cc2)N(C)C)cc1 (configuration not stated)	-3	2	-3	-10	-4
c1ccc(OCCOCCN2CCOCC2)cc1	3	-2	-1	3	3
Cc1ccc(S(=O)(=O)NC[C@@H]2C[C@H](c3ccccc3)ON2S(=O)(=O)c2ccc(C)cc2)cc1	1	-2	.	4	-4
CCN1CCN(C2=C(NS(=O)(=O)c3ccc(NC(C)=O)cc3)C(=O)c3ccccc3C2=O)CC1	-8	1	-4	20	-16
Cc1nc(CN2CCC(c3ccccc3)CC2)cc(=O)[nH]1	1	-4	2	0	4
C#CCCC(=O)O[C@H]1CCC[C@@]2(C(=O)N(Cc3ccccc3)c3ccccc32)[C@H]1NC(=O)CCc1ccccc1	-2	5	.	2	0
Cc1ccc(C(C(=O)NC2CCCCC2)N(CCC(C)C)C(=O)CNC(=O)c2ccco2)o1 (configuration not stated)	21*	4	3	9	7
Fc1cccc(F)c1/C=C/c1ccc2ccccc2n1	0	-3	0	10	3
CNC(=O)COC(=O)c1cc(SC)ccc1Cl	26*	-1	-2	7	-1
Brc1ccc2c(c1)-c1ccccc1C1=NCCN12	-11	-3	-3	-7	13
CCN(c1ccccc1)S(=O)(=O)c1ccc(Cl)c(NC(=O)CN(C)C2CCN(C)CC2)c1	3	2	0	10	1
CCC(=O)N(Cc1cc(=O)[nH]c2ccccc12)c1ccccc1C	38*	0	-1	1	2
COc1ccc2cc3[n+](cc2c1OC)CCc1cc2c(cc1-3)OCO2	23*!	0	-15	-6	-15
CCOc1ccc(S(=O)(=O)N2CCN(Cc3ccco3)CC2)cc1	27*	6	-2	17	7
SMILES	UHRF1 binding	LEDGF integ inh	Rin1-Abl PPI inh	TDP2 inh	MBD2 DNA inh
Cc1cc(C(=O)NN=Cc2cccc(O)c2)n[nH]1	-3	-2	.	8	-6
COc1ccccc1NC1=C(N2CCCCC2)C(=O)c2ccccc2C1=O	.	.	2	.	.
CC(Sc1ccccc1)C(=O)Nc1cccc(N(C)S(C)(=O)=O)c1 (configuration not stated)	23*	-1	1	-10	-5
CC(=O)c1ccc(NC(=O)[C@@]2(CC(=O)O)CC(/C=C/c3ccccc3)=NO2)cc1	54*	-2	1	-5	-2
CCCCCCCCN1C(=O)[C@H](CC(=O)NCc2ccccc2)C[C@@]2(C(=O)OCC)CCCC=C12	1	-3	.	-6	-1
CCOC(=O)C1(CCOC)CCN(C(=O)c2ccccc2-c2cccc(C)c2)CC1	23*	1	1	-20	4
CN(Cc1ccccc1)c1nc(-c2cccc([N+](=O)[O-])c2)nc2ccccc12	23*	-2	0	-16	3
CC(C)C[C@H](NC(=O)N1CCn2c1nc1ccccc12)C(=O)NCCc1ccccc1	52*	1	0	3	2
CCc1ccc(NC(=O)CN(c2ccc3c(c2)OCO3)S(=O)(=O)c2c(C)noc2C)cc1	33*	3	-2	-10	1
COC(=O)[C@]12CCCCC=C1N(CCC1=CCCCC1)C(=O)[C@H](CC(=O)NCc1cccc3ccccc13)C2	21*	-2	.	-4	6
C[C@@H]1CN([C@@H](C)CO)S(=O)(=O)c2ccc(Br)cc2O[C@H]1CN(C)C(=O)Nc1ccc2c(c1)OCO2	56*	-1	1	7	-6
O=C1NCCCC2c3c(cc(Br)c(O)c3Br)OC12N1CCOCC1 (configuration not stated)	-3	-5	-17	0	-2
COC(=O)C1=CC(=O)C=C(OC)[C@@]12Oc1cc(C)cc(OC)c1C2=O	0	0	.	11	4
O=S(=O)(Nc1cc(Sc2ncn[nH]2)c(O)c2ccccc12)c1ccccc1	11	34*	7	71*	-4
COCc1c(C(N)=O)nnn1-c1nonc1N	32*	4	0	-6	1
CCN(CC)CCOc1ccc(Br)cc1	1	3	-4	4	-1
COc1ccc(/C=C/C(=O)O)cc1Cl	43*	-4	-2	1	0
CC1(C(=O)Nc2cccc(C#N)c2)CCN1C(=O)C/C=C/c1ccccc1 (configuration not stated)	24*	1	-3	-17	-8
COc1ccccc1Nc1cc(C(=O)NC2CCCC2)c2ccccc2n1	1	-3	2	-2	-2
